Converted amounts (≈) assume the structure as drawn.
Tests used:
Escherichia coli [1] = test: Minimum inhibitory concentration required against Gram-negative Escherichia coli WT; type: functional
In short: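 Standard microtitration MIC determination against wild-type E. coli strain MC4100.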

Escherichia coli [2] = test: Minimum inhibitory concentration required against Gram-negative Escherichia coli LKY; type: functional
In short: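 Standard microtitration MIC determination against E. coli LKY, a cell-wall-deficient, semi-permeable strain.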

Escherichia coli [3] = test: Minimum inhibitory concentration required against Gram-negative Escherichia coli TLC; type: functional
Staphylococcus aureus = test: Minimum inhibitory concentration required against Gram-positive Staphylococcus aureus; type: functional
Streptococcus pyogenes = test: Minimum inhibitory concentration required against Gram-positive Streptococcus pyogenes; type: functional
[4] = biological target: DNA gyrase (Escherichia coli) (UniProt P0AES6+P0AES4); test: Concentration required to inhibit in vitro DNA gyrase activity isolated from Escherichia coli; type: protein-complex assay
In short: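 DNA gyrase isolated and purified from E. coli H560. The end point is the lowest drug concentration […] that gives detectable cleavage of relaxed bacterial Col E1 plasmid DNA. Cleavage is read by agarose gel electrophoresis with ethidium bromide staining.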

Enterococcus faecalis = test: Minimum inhibitory concentration required against Gram-positive Enterococcus faecalis; type: functional

Structure (SMILES) | MIC (Escherichia coli [1]) [µg/mL] | MIC (Escherichia coli [2]) [µg/mL] | MIC (Escherichia coli [3]) [µg/mL] | MIC (Staphylococcus aureus) [µg/mL] | MIC (Streptococcus pyogenes) [µg/mL] | Activity [4] [µM] | MIC (Enterococcus faecalis) [µg/mL]
Cn1c(=O)n(O)c(=O)c2cc(F)c(N3CCCC3)cc21 | 32 (≈ 115 µM) | 16 (≈ 57.3 µM) | 8 (≈ 28.6 µM) | > 64 | > 64 | > 100 | > 64
N[C@H]1CCN(c2c(F)cc3c(=O)n(O)c(=O)n(C4CC4)c3c2Cl)C1 | 2 (≈ 5.64 µM) | 0.5 (≈ 1.41 µM) | 1 (≈ 2.82 µM) | 16 (≈ 45.1 µM) | 4 (≈ 11.3 µM) | 1 | 32 (≈ 90.2 µM)
O=c1c2cc(F)c(-n3ccnc3)cc2n(C2CC2)c(=O)n1O | > 64 | 8 (≈ 26.5 µM) | 2 (≈ 6.62 µM) | 64 (≈ 212 µM) | 64 (≈ 212 µM) | 0.4 | 64 (≈ 212 µM)
O=c1c2cc(F)c(N3CCCC3)cc2n(-c2ccc(F)cc2F)c(=O)n1O | > 64 | 32 (≈ 84.8 µM) | 32 (≈ 84.8 µM) | 64 (≈ 170 µM) | 32 (≈ 84.8 µM) | > 100 | 64 (≈ 170 µM)
CN1CC2CN(c3cc4c(cc3F)c(=O)n(O)c(=O)n4C3CC3)CC2C1 (configuration not stated) | 4 (≈ 11.1 µM) | 2 (≈ 5.55 µM) | 1 (≈ 2.77 µM) | 32 (≈ 88.8 µM) | 32 (≈ 88.8 µM) | 7.8 | 32 (≈ 88.8 µM)
O=C(O)c1cn(C2CC2)c2cc(N3CCNCC3)c(F)cc2c1=O [CIPROFLOXACIN] |  |  |  | 4 (≈ 12.1 µM) | 2 (≈ 6.04 µM) | 0.4 | 0.4 (≈ 1.21 µM)
O=c1c2cc(F)c(N3C[C@@H]4CCCN[C@@H]4C3)cc2n(C2CC2)c(=O)n1O | 8 (≈ 22.2 µM) | 2 (≈ 5.55 µM) | 1 (≈ 2.77 µM) | 32 (≈ 88.8 µM) | 32 (≈ 88.8 µM) | 5 | 64 (≈ 178 µM)
O=c1c2cc(F)c(N3CCCC3)cc2n(Cc2ccccc2)c(=O)n1O | > 64 | 32 (≈ 90 µM) | 16 (≈ 45 µM) | 16 (≈ 45 µM) | 32 (≈ 90 µM) | > 100 | > 64
O=c1c2cc(F)c(N3CCCC3)cc2n(CC2CC2)c(=O)n1O | 32 (≈ 100 µM) | 0.5 (≈ 1.57 µM) | 0.5 (≈ 1.57 µM) | 8 (≈ 25.1 µM) | 8 (≈ 25.1 µM) | 13 | 64 (≈ 200 µM)
CCn1c(=O)n(O)c(=O)c2cc(F)c(N3CCCC3)cc21 | > 64 | 2 (≈ 6.82 µM) | 1 (≈ 3.41 µM) | 32 (≈ 109 µM) | 32 (≈ 109 µM) | > 100 | 
N[C@H]1CCN(c2c(F)cc3c(=O)n(O)c(=O)n(C4CC4)c3c2F)C1 | 8 (≈ 23.6 µM) | 2 (≈ 5.91 µM) | 1 (≈ 2.96 µM) | 32 (≈ 94.6 µM) | 16 (≈ 47.3 µM) | 0.28 | 16 (≈ 47.3 µM)
O=c1[nH]c2cc(N3CCCC3)c(F)cc2c(=O)n1O | 64 (≈ 241 µM) | 32 (≈ 121 µM) | 16 (≈ 60.3 µM) | 8 (≈ 30.2 µM) | 32 (≈ 121 µM) | > 100 | 

Second part, the molecule after the results:

MIC (Escherichia coli [1]) [µg/mL] | MIC (Escherichia coli [2]) [µg/mL] | MIC (Escherichia coli [3]) [µg/mL] | MIC (Staphylococcus aureus) [µg/mL] | MIC (Streptococcus pyogenes) [µg/mL] | Activity [4] [µM] | MIC (Enterococcus faecalis) [µg/mL] | Structure (SMILES)
8 (≈ 26.2 µM) | 0.1 (≈ 0.328 µM) | 0.13 (≈ 0.426 µM) | 1 (≈ 3.28 µM) | 16 (≈ 52.4 µM) | 7 |  | O=c1c2cc(F)c(N3CCCC3)cc2n(C2CC2)c(=O)n1O
> 64 | 1 (≈ 2.4 µM) | 0.5 (≈ 1.2 µM) | 4 (≈ 9.61 µM) | 16 (≈ 38.4 µM) | 8 | 16 (≈ 38.4 µM) | O=c1c2cc(F)c(N3CCC(CNCC(F)(F)F)C3)cc2n(C2CC2)c(=O)n1O (configuration not stated)
1 (≈ 3.12 µM) | 0.3 (≈ 0.937 µM) | 0.25 (≈ 0.78 µM) | 32 (≈ 99.9 µM) | 4 (≈ 12.5 µM) | 2 |  | N[C@H]1CCN(c2cc3c(cc2F)c(=O)n(O)c(=O)n3C2CC2)C1
16 (≈ 52.2 µM) | 0.25 (≈ 0.816 µM) | 0.5 (≈ 1.63 µM) | > 64 | > 64 | 18 |  | NC1CN(c2cc3c(cc2F)c(=O)n(O)c(=O)n3C2CC2)C1
1 (≈ 3.01 µM) | 0.25 (≈ 0.752 µM) | 0.25 (≈ 0.752 µM) | 4 (≈ 12 µM) | 2 (≈ 6.02 µM) | 0.7 | 4 (≈ 12 µM) | N[C@@H]1[C@H]2CN(c3cc4c(cc3F)c(=O)n(O)c(=O)n4C3CC3)C[C@@H]12
8 (≈ 23 µM) | 0.12 (≈ 0.344 µM) | 0.12 (≈ 0.344 µM) | 1 (≈ 2.87 µM) | 0.5 (≈ 1.44 µM) | 6.4 | 4 (≈ 11.5 µM) | C[C@H](N)[C@@H]1CCN(c2cc3c(cc2F)c(=O)n(O)c(=O)n3C2CC2)C1
32 (≈ 88.3 µM) | 4 (≈ 11 µM) | 2 (≈ 5.52 µM) | 16 (≈ 44.1 µM) | 2 (≈ 5.52 µM) | 6.2 | 16 (≈ 44.1 µM) | CN[C@@H](C)[C@@H]1CCN(c2cc3c(cc2F)c(=O)n(O)c(=O)n3C2CC2)C1
8 (≈ 22.1 µM) | 2 (≈ 5.52 µM) | 0.5 (≈ 1.38 µM) | 16 (≈ 44.1 µM) | 32 (≈ 88.3 µM) | 2.2 | 16 (≈ 44.1 µM) | CC(C)(N)[C@@H]1CCN(c2cc3c(cc2F)c(=O)n(O)c(=O)n3C2CC2)C1
8 (≈ 23.9 µM) | 1 (≈ 2.99 µM) | 1 (≈ 2.99 µM) | 16 (≈ 47.9 µM) | 2 (≈ 5.98 µM) |  |  | NCC1CCN(c2cc3c(cc2F)c(=O)n(O)c(=O)n3C2CC2)C1 (configuration not stated)

Reference: ChEMBL document CHEMBL1137174, “Synthesis and structural-activity relationships of 3-hydroxyquinazoline-2,4-dione antibacterial agents” (2004)
